Reference: ChEMBL document CHEMBL2046423, “NOSH-Aspirin: A Novel Nitric Oxide-Hydrogen Sulfide-Releasing Hybrid: A New Class of Anti-inflammatory Pharmaceuticals” (ACS Med Chem Lett, 2012)
pIC50: −log10 of the molar value. Activity calls are given as the source filed them. No cut-off for these calls is given here.

Tests used:
BXPC-3 = assay: Cytotoxicity against human BxPC3 cells expressing COX1 and COX2 after 24 hrs by MTT assay; type: functional, cell-based; details: BXPC-3, 24 h
Summary of the method: (§1)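 Human cancer cell lines were exposed to compound and cell viability was read at 24 h. IC50 values were calculated from the viability data. Mean ± SEM of at least four experiments, each run in triplicate.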

HCT-15 = assay: Cytotoxicity against COX deficient human HCT15 cells after 24 hrs by MTT assay; type: functional, cell-based; details: HCT-15, 24 h; summary of the method: as §1
A549 = assay: Cytotoxicity against human A549 cells after 24 hrs by MTT assay; type: functional, cell-based; details: A549, 24 h; summary of the method: as §1
Rattus norvegicus [1] = assay: Antiinflammatory activity in rat assessed as reduction of carrageenan-induced PGE2 level in paw exudates at 0.21 mmol/kg by […] (reference value: 82 +/- 2 pg/mg); type: functional
Rattus norvegicus [2] = assay: Antiinflammatory activity in rat assessed as reduction of carrageenan-induced paw volume at 0.56 mmol/kg after 1 to 3 hrs; type: functional
SW480 = assay: Cytotoxicity against human SW480 cells expressing COX1 after 24 hrs by MTT assay; type: functional, cell-based; details: SW480, 24 h; summary of the method: as §1
Jurkat = assay: Cytotoxicity against human Jurkat cells expressing COX1 and COX2 after 24 hrs by MTT assay; type: functional, cell-based; summary of the method: as §1
Rattus norvegicus [3] = assay: Antiinflammatory activity in rat assessed as reduction of carrageenan-induced paw volume at 0.56 mmol/kg after 6 hrs; type: functional
SK-BR-3 = assay: Cytotoxicity against ER deficient human SKBR3 cells after 24 hrs by MTT assay; type: functional, cell-based; details: SK-BR-3, 24 h; summary of the method: as §1
Rattus norvegicus [4] = assay: Antiinflammatory activity in rat assessed as reduction of carrageenan-induced paw volume at 0.56 mmol/kg after 1 hr; type: functional
MDA-MB-231 = assay: Cytotoxicity against ER deficient human MDA-MB-231 cells after 24 hrs by MTT assay; type: functional, cell-based; details: MDA-MB-231, 24 h; summary of the method: as §1
Rattus norvegicus [5] = assay: Antiinflammatory activity in rat assessed as increase of carrageenan-induced TNFalpha level in plasma at 0.56 mmol/kg by ELISA; type: functional
LNCaP = assay: Cytotoxicity against human LNCAP cells after 24 hrs by MTT assay; type: functional, cell-based; summary of the method: as §1
MCF7 = assay: Cytotoxicity against human MCF7 cells expressing ER after 24 hrs by MTT assay; type: functional, cell-based; details: MCF7, 24 h; summary of the method: as §1
MIA PaCa-2 = assay: Cytotoxicity against COX deficient human MIAPaCa2 cells after 24 hrs by MTT assay; type: functional, cell-based; details: MIA PaCa-2, 24 h; summary of the method: as §1
HT-29 [6] = assay: Ratio of aspirin IC50 to compound IC50 for human HT-29 cells expressing COX1 and COX2 after 24 hrs by MTT assay; type: functional; summary of the method: as §1
HT-29 [7] = assay: Cytotoxicity against human HT-29 cells expressing COX1 and COX2 after 24 hrs by MTT assay; type: functional, cell-based; details: HT-29, 24 h; summary of the method: as §1
Rattus norvegicus [8] = assay: In vivo drug metabolism in carrageenan treated rat assessed as increase of H2S release in plasma by […]; type: ADME, organism-based
Summary of the method: (§2)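 Blood was collected at the end of the carrageenan paw edema study from rats given vehicle, the reference or the test compound (0.21 or 0.52 mmol/kg). Plasma NOx and H2S were quantified. Mean ± SEM, four rats per group.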

Rattus norvegicus [9] = assay: In vivo drug metabolism in carrageenan treated rat assessed as increase of nitric oxide release in plasma by Griess reaction; type: ADME, organism-based; summary of the method: as §2
HT-29 [10] = assay: Cytotoxicity against human HT-29 cells expressing COX1 and COX2 assessed as lactate dehydrogenase release at IC50 after 2 to 8 hrs; type: functional
Summary of the method: (§3)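 HT-29 colon cancer cells were treated with several concentrations for 2, 4, 6, 8 or 24 h. Cytotoxicity was read as LDH release (%) relative to untreated controls.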

Rattus norvegicus [11] = assay: Antiinflammatory activity in rat assessed as reduction of carrageenan-induced TNFalpha level in plasma at 0.21 mmol/kg by ELISA; type: functional
Rattus norvegicus [12] = species on record: Rattus norvegicus; assay: Antiinflammatory activity in rat assessed as reduction of carrageenan-induced paw volume measured after 6 hrs; type: functional, organism-based
Rattus norvegicus [13] = assay: Antiinflammatory activity in rat assessed as reduction of carrageenan-induced paw volume at 0.21 mmol/kg after 1 hr; type: functional
Rattus norvegicus [14] = assay: Antiinflammatory activity in rat assessed as reduction of carrageenan-induced COX1 expression in paw exudates at 0.21 to 0.52 mmol/kg by Western blot analysis; type: functional, organism-based
Rattus norvegicus [15] = assay: Antiinflammatory activity in rat assessed as reduction of carrageenan-induced paw volume at 0.21 mmol/kg after 6 hrs; type: functional
Rattus norvegicus [16] = assay: Antiinflammatory activity in rat assessed as reduction of carrageenan-induced paw volume at 0.52 mmol/kg after 2 to 6 hrs; type: functional
HT-29 [17] = assay: Cytotoxicity against human HT-29 cells expressing COX1 and COX2 assessed as lactate dehydrogenase release at 4 times IC50 after 24 hrs; type: functional; summary of the method: as §3
Rattus norvegicus [18] = assay: Antiinflammatory activity in rat assessed as reduction of carrageenan-induced paw volume at 0.52 mmol/kg after 1 to 2 hrs; type: functional
Rattus norvegicus [19] = species on record: Rattus norvegicus; assay: Antiinflammatory activity in rat assessed as reduction of carrageenan-induced COX2 expression in paw exudates by Western blot analysis; type: functional, organism-based
Rattus norvegicus [20] = assay: Antiinflammatory activity in rat assessed as reduction of carrageenan-induced PGE2 level in paw exudates at 0.52 mmol/kg by […] (reference value: 82 +/- 2 pg/mg); type: functional
HT-29 [21] = assay: Cytotoxicity against human HT-29 cells expressing COX1 and COX2 assessed as lactate dehydrogenase release at IC50 to 4 times IC50; type: functional, cell-based; details: TDE = time-dependent effect; summary of the method: as §3
HT-29 [22] = assay: Cytotoxicity against human HT-29 cells expressing COX1 and COX2 assessed as lactate dehydrogenase release at 4 times IC50 after 2 to 8 hrs; type: functional; summary of the method: as §3
Rattus norvegicus [23] = assay: Antiinflammatory activity in rat assessed as reduction of carrageenan-induced paw volume at 0.21 mmol/kg after 3 hrs; type: functional
Rattus norvegicus [24] = assay: Antiinflammatory activity in rat assessed as reduction of carrageenan-induced TNFalpha level in plasma at 0.52 mmol/kg by ELISA; type: functional
HT-29 [25] = assay: Cytotoxicity against human HT-29 cells expressing COX1 and COX2 assessed as lactate dehydrogenase release after 2 to 24 hrs; type: functional, cell-based; summary of the method: as §3

Row | Structure (SMILES) | pIC50 (BXPC-3) | pIC50 (HCT-15) | pIC50 (A549) | Activity (Rattus norvegicus [1]) | pIC50 (SW480) | pIC50 (Jurkat) | pIC50 (SK-BR-3) | pIC50 (MDA-MB-231) | pIC50 (LNCaP) | pIC50 (MCF7) | pIC50 (MIA PaCa-2) | Ratio IC50 (HT-29 [6]) | pIC50 (HT-29 [7]) | other results
1 | CC(=O)Oc1ccccc1C(=O)O [ASPIRIN] | < 2.30 | < 2.30 | < 2.30 | 12 pg/mg | < 2.30 | < 2.30 | < 2.30 | < 2.30 | < 2.30 | < 2.30 | < 2.30 | – | – | Activity (Rattus norvegicus [2]): 0.35 mL; Activity (Rattus norvegicus [3]): 0.35 mL; Activity (Rattus norvegicus [4]): 0.4 mL; Activity (Rattus norvegicus [5]): 200 pg/mL
2 | NC(=S)c1ccc(OC(=O)c2ccccc2OC(=O)CCCO[N+](=O)[O-])cc1 | 5.26 | 5.23 | 5.19 | – | 5.28 | 5.15 | 5.19 | 5.22 | 5.37 | 5.24 | 5.32 | >600 | 5.12 | –
3 | O=C(CCC(=O)Oc1ccccc1C(=O)Oc1ccc(-c2cc(=S)ss2)cc1)OCCCCO[N+](=O)[O-] | 7.00 | 7.05 | 6.92 | – | 7.01 | 7.05 | 7.06 | 7.07 | 7.00 | 7.15 | 6.99 | >60000 | 7.10 | –
4 | O=C(CCCC[C@@H]1CCSS1)Oc1ccccc1C(=O)OCCCCO[N+](=O)[O-] | 6.15 | 6.28 | 6.52 | – | 6.22 | 6.62 | 6.26 | 6.10 | 6.30 | 6.55 | 6.10 | >16000 | 6.52 | –
5 | O=C(CCCO[N+](=O)[O-])Oc1ccccc1C(=O)Oc1ccc(-c2cc(=S)ss2)cc1 | 7.24 | 7.30 | 7.30 | 42 pg/mg | 7.22 | 7.00 | 7.12 | 7.00 | 7.06 | 6.55 | 7.33 | 100000 | 7.32 | Drug metabolism (Rattus norvegicus [8]): Dose-dependent effect; Drug metabolism (Rattus norvegicus [9]): Dose-dependent effect; Activity (HT-29 [10]): 0.5%; Activity (Rattus norvegicus [11]): 55 pg/mL; Activity (Rattus norvegicus [12]): Dose-dependent effect; Activity (Rattus norvegicus [13]): 0.5 mL; inhibition (Rattus norvegicus [14]): Active; Activity (Rattus norvegicus [15]): 0.4 mL; Activity (Rattus norvegicus [16]): 0.35 mL; Activity (HT-29 [17]): <10%; Activity (Rattus norvegicus [18]): 0.45 mL; inhibition (Rattus norvegicus [19]): Dose-dependent effect; Activity (Rattus norvegicus [20]): 21 pg/mg; Activity (HT-29 [21]): tde; Activity (HT-29 [22]): 1%; Activity (Rattus norvegicus [23]): 0.6 mL; Activity (Rattus norvegicus [24]): 40 pg/mL; Activity (HT-29 [25]): Dose-dependent effect
